KCNQ1 inh: inhibitors of human KCNQ1 potassium channel; CHO-K1 KCNQ1, FluxOR thallium flux fluorescence; stronger effect = higher value; B-score at 10 µM; AID 2642; hit rate 1.3% among 310,000;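 active = compounds whose thallium flux B-score, printed positive for inhibition, exceeds three library SD while starting fluorescence stays within three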;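 note: channel opened by potassium depolarization with thallium stimulus after 20 min compound exposure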
Target sequence (P51787 whole entry, looked up): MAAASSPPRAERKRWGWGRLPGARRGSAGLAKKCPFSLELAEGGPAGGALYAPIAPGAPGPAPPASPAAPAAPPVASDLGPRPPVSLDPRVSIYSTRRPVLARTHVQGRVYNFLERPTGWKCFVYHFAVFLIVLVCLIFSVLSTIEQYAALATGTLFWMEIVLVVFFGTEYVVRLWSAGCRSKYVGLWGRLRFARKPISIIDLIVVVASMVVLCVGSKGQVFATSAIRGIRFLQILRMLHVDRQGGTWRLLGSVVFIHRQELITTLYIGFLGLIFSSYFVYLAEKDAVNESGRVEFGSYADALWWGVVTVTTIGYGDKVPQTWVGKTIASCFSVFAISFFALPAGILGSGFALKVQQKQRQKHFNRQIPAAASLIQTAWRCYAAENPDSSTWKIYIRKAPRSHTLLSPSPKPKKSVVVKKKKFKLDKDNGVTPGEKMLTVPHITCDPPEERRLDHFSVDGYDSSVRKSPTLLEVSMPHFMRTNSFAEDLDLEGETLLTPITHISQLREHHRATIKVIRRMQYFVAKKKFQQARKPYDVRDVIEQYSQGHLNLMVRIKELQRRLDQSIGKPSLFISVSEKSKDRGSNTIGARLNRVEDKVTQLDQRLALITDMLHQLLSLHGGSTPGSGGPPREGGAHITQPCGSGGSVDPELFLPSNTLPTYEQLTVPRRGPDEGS
KCNK3 inh: human KCNK3 channel inhibition, primary screen | CHO-KCNK3 thallium flux, FluxOR fluorescence; stronger effect = lower value | B-score at 10 µM | hit rate 0.84% among 340,000;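 active = B-score under library mean minus 4 SD, starting fluorescence ratio at most library mean plus 5 SD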;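 note: more negative B-score means stronger inhibition of thallium flux through KCNK3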
KCNK9 block: human KCNK9 channel inhibition | Q9NPC2 | hit rate 1.2% among 310,000 | B-score at 10 µM | HEK293 KCNK9, FluxOR thallium flux fluorescence; stronger effect = lower value;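 active = ratio B-score over 3 SD below the library mean, with starting fluorescence within 5 SD of its mean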;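 note: negative B-score means less thallium flux so channel inhibition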
KCNQ1 act: potentiates or activates the human KCNQ1 potassium channel | AID 2648 | P51787 | B-score at 10 µM | hit rate 0.35% among 310,000 | CHO-K1 KCNQ1, thallium flux FluxOR fluorescence; stronger effect = higher value;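 active = fluorescence ratio B-score, a plate-corrected score, at least three library SD, with initial intensity B-score within 5 SD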
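Assay system: CHO-K1 cells stably expressing KCNQ1. Medium: assay buffer for compound exposure, DMSO matched across wells. Timing: 37 °C overnight plating, 90-min dark dye load, 20-min compound pretreatment. Signal: kinetic FluxOR fluorescence, 10 s baseline plus 110 s post-stimulus.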
hERG protect: hERG (human) protection from proarrhythmic block | CHO-hERG, FluxOR thallium flux, dofetilide IC70 present | activation (rescue from dofetilide block), less the hit threshold, % at 10 µM | hit rate 0.51% among 310,000 | Q12809;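 active = activation above the mean of controls blocked by dofetilide plus 5 SD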;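 note: thallium influx through hERG after potassium depolarization seen as dye fluorescence rise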
Kir21 inh: blocks the mouse Kir2.1 inward-rectifier potassium channel; P35561; HEK293-Kir2.1, FluxOR thallium flux fluorescence; stronger effect = lower value; B-score at 10 µM; hit rate 0.85% among 310,000; AID 1672;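 active = fluorescence ratio B-score at or below minus 3 SD of library scores, with starting-brightness B-score within 2 SD, cut at about -4.2 in these data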;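 note: channel flux triggered by added potassium and thallium sulfate stimulus; B-score of peak minus minimum fluorescence over baseline after thallium stimulus; more negative B-score means stronger Kir2.1 block with less thallium influx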
KCNK9 inh conf: human KCNK9 inhibitor confirmation | hit rate 43% among 4,900 | AID 492992 | HEK293 KCNK9 cells, FluxOR thallium flux fluorescence | inhibition, % at 10 µM | shares compounds with KCNK9 block;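 active = thallium signal inhibited by more than 5 SD of the compound-free buffer control wells, on both duplicate plates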
Kir21 sel: mouse Kir2.1 off-target activity of KCNK9 modulators; Kir2.1 cells, FluxOR thallium flux fluorescence; inhibition, % at 10 µM; shares compounds with KCNK9 block; hit rate 4% among 4,900; AID 492993;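 active = thallium signal drop more than 5 SD beyond the mean of the no-compound control wells, seen in both duplicate plates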;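 note: signal is fluorescence rise after thallium addition divided by baseline fluorescence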
KCNK9 uninduced: second check of KCNK9 modulator effects in non-induced HEK293 cells. shares compounds with KCNK9 block. FluxOR thallium flux. inhibition, % at 10 µM. hit rate 40% among 4,900;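 active = thallium signal drop beyond 5 SD of the untreated control mean, on both duplicate plates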
Each line names hits and unclear results; the compound was inactive in the other large screens (follow-up assays come after a bar, where shown). Hits are enriched below; roughly 3.7% of the tested compounds scored in any of these assays.

CCC(=O)N1CCN(c2ccccc2NC(=O)COc2cc(C)ccc2C(C)C)CC1	KCNK9 block -8.2 | KCNK9 inh conf 46% | Kir21 sel inactive | KCNK9 uninduced 28%
CCc1ccc(CN(C)C(=O)c2cc(COc3cc(C)c(Cl)c(C)c3)on2)nc1	none | KCNK9 inh conf inactive | Kir21 sel inactive | KCNK9 uninduced inactive
CCCc1cc(C(=O)Nc2cccc3ccccc23)n(C)n1	none
Cc1cccc(N2CCN(C(=O)c3ccc4c(c3)c(C)c(C)n4C)CC2C)c1 (stereo not drawn)	none | KCNK9 inh conf inactive | Kir21 sel inactive | KCNK9 uninduced inactive
O=C(CCc1ccccc1)N=C1SC2CS(=O)(=O)CC2N1c1ccccc1F (stereo not drawn)	none
CCS(=O)(=O)Nc1ccc(C2=NN(S(=O)(=O)CC)C(c3cccs3)C2)cc1 (stereo not drawn)	none
Cc1nc(-c2c(C(F)(F)F)noc2-c2ccc(O)cc2O)cs1	none
O=C(O)c1cccc(NS(=O)(=O)c2ccc(C3CCCCC3)cc2)c1	none
C#CCSc1nc(-c2ccccc2)cc(C(F)(F)F)c1C#N	KCNK9 block -13.9 | KCNK9 inh conf 37.0% | Kir21 sel inactive | KCNK9 uninduced 26.5%
CCc1ccc(N=C2NC(=O)/C(=C/c3ccc(OCC(=O)O)c(OC)c3)S2)cc1	none | KCNK9 inh conf inactive | Kir21 sel inactive | KCNK9 uninduced inactive
CCN(CC)S(=O)(=O)c1cc(OC)ccc1N=Nc1ccc(O)c2ncccc12	hERG protect 17 | KCNK9 inh conf inactive | Kir21 sel inactive | KCNK9 uninduced inactive
N=c1c2c(-c3ccccc3)c(-c3ccccc3)n(Cc3ccco3)c2ncn1Cc1ccccc1	KCNQ1 inh 10, KCNK9 block -15.4, Kir21 inh -5.91 | KCNK9 inh conf 59.5% | Kir21 sel 52.0% | KCNK9 uninduced 27.5%
Cc1ccc(-c2nc(N)sc2CC(=O)OCC(=O)N2C(C)CCCC2C)cc1 (stereo not drawn)	none | KCNK9 inh conf inactive | Kir21 sel inactive | KCNK9 uninduced inactive
COC(=O)[C@]1(C)N[C@H](CN(C)C(=O)c2ccc(F)cc2)[C@@H]2C(=O)N(C)C(=O)[C@@H]21	none (no result: KCNQ1 inh, KCNK9 block, KCNQ1 act, hERG protect, Kir21 inh)
Cc1ccc(C)c(Cn2nnc3c(=O)[nH]c(C4CCCN(C(=O)C5CCCCC5)C4)nc32)c1 (stereo not drawn)	KCNK9 block -18 | KCNK9 inh conf 64% | Kir21 sel inactive | KCNK9 uninduced 25%
CC1=C(C(=O)OC(C)C)C(c2cccc(F)c2)N2C(=O)C(C)SC2=N1 (stereo not drawn)	KCNK9 block -12.6 | KCNK9 inh conf 55.5% | Kir21 sel inactive | KCNK9 uninduced 54.5%
COc1cc(N=c2ssnc2Cl)cc(OC)c1	none | KCNK9 inh conf inactive | Kir21 sel inactive | KCNK9 uninduced inactive
O=C(Nc1ccc(O)cc1)c1ccccc1OCc1ccccc1	none
Cc1nc(N2CCC(C)CC2)c2nnn(Cc3ccccc3)c2n1	none | KCNK9 inh conf inactive | Kir21 sel inactive | KCNK9 uninduced inactive
Cc1cc(NC(=O)COc2ccc(C(C)(C)C)cc2)no1	none
CCOC(=O)C1(CC2CC2)CCN(Cc2ccc3cccc(F)c3n2)CC1	none | KCNK9 inh conf inactive | Kir21 sel inactive | KCNK9 uninduced inactive
CCOC(=O)c1cnc2c(C(=O)OC)cccc2c1NCc1cccnc1	none
Cc1ccccc1N1CCN(C(=O)NCc2cccc(Cl)c2)CC1	none
COc1ccc(C(=O)Nc2oc(-c3ccccc3)c(-c3ccccc3)c2C#N)cc1OC	KCNK9 block -9.25 | KCNK9 inh conf 49.0% | Kir21 sel inactive | KCNK9 uninduced 38.5%
CC(C)C(=O)N1CCN(c2ccccc2NC(=O)c2ccc(C#N)cc2F)CC1	none | KCNK9 inh conf inactive | Kir21 sel inactive | KCNK9 uninduced inactive
COc1ccc(C=O)cc1CN1CCCN(Cc2ccc(Cl)cc2)S1(=O)=O	none
C=CCC1(CC=C)CCCN1C(=O)c1cc(COc2ccc(F)c(F)c2)on1	KCNQ1 inh 10 | KCNK9 inh conf inactive | Kir21 sel inactive | KCNK9 uninduced inactive
COc1ccc(/C=C/c2nc(S(=O)(=O)c3ccccc3)c(N(C)C)o2)cc1	none
CCOc1cc(CNc2ccc(Br)cc2)cc(Br)c1OCC(=O)NC(C)(C)C	KCNK9 block -9.2 | KCNK9 inh conf 47% | Kir21 sel inactive | KCNK9 uninduced 40%
Cc1ccc(N=Nc2c(O)ccc3n[nH]nc23)cc1	none | KCNK9 inh conf inactive | Kir21 sel inactive | KCNK9 uninduced inactive
C=C(C)C1CCC(C)=C1COC(=O)Nc1ccccc1 (stereo not drawn)	none | KCNK9 inh conf inactive | Kir21 sel inactive | KCNK9 uninduced inactive
Cc1ccc(-c2c(C)sc3ncn(CC(=O)N4CCOCC4)c(=O)c23)cc1C	none | KCNK9 inh conf inactive | Kir21 sel inactive | KCNK9 uninduced inactive
O=C1c2ccccc2C2=Nc3ccccc3SC(c3cccc(F)c3)C12 (stereo not drawn)	KCNK9 block -15 | KCNK9 inh conf 56% | Kir21 sel inactive | KCNK9 uninduced 56%
CCOc1cc(CNCCSc2nnnn2C)cc(Br)c1OCc1ccccc1F	KCNK9 block -9.5 | KCNK9 inh conf inactive | Kir21 sel inactive | KCNK9 uninduced 32%
Cc1ccc(NC(=O)c2ccc3ccccc3n2)nc1	none
NNC(=O)Cn1c(-c2nonc2N)nc2ccccc21	none
O=C(CN(C(=O)Cn1nnc(-c2ccc(F)cc2)n1)c1cccc(F)c1)NC1CCCC1	none
CC(Oc1cccc(Cl)c1)C(=O)Nc1ccc(N2CCOCC2)cc1N1CCOCC1 (stereo not drawn)	none
Oc1ccc(/C=N/Nc2nc(N3CCCCCC3)nc(N3CCCCCC3)n2)c(O)c1	none
COc1ccc(/C=C(/CC(=O)NCc2ccc(Cl)cc2)c2nc3ccccc3s2)cc1	KCNK9 block -18.9 | KCNK9 inh conf 65.5% | Kir21 sel inactive | KCNK9 uninduced 46.5%
COc1ccc(CN2CCN(CCSc3ccc(C)cc3)CC2)c(OC)c1OC	none | KCNK9 inh conf inactive | Kir21 sel inactive | KCNK9 uninduced inactive
Cc1ccc(CNC(=O)c2cc3c(-c4ccc(Cl)cc4)nn(C)c3s2)o1	KCNQ1 inh 11, KCNK3 inh -11.8, KCNK9 block -11.9 | KCNK9 inh conf 56.5% | Kir21 sel inactive | KCNK9 uninduced 35.0%
CSc1ccccc1OCc1cc(C(=O)N2CCc3c(Cl)cccc3C2)no1	none | KCNK9 inh conf inactive | Kir21 sel inactive | KCNK9 uninduced inactive
